Results of several laboratories.
Compare with care: the assays were run in different laboratories.
ABL1: Tyrosine-protein kinase ABL1 (ABL1, Homo sapiens, UniProt P00519)

Cn1cncc1[C@](O)(COc1ccc(C#N)cc1-c1ccc(OC(F)(F)F)cc1)c1ccc(C#N)cc1
remaining binding (Tyrosine-protein kinase ABL1, phosphorylated (ABL1, Homo sapiens, UniProt P00519); cell-free assay; competition with immobilised ligand; 1 µM): 100%

Cc1nn(C)cc1-c1nc2c(N3CCN(Cc4ccc(Cl)cc4)CC3)c(Cl)cnc2[nH]1
remaining binding (Tyrosine-protein kinase ABL1, phosphorylated (ABL1, Homo sapiens, UniProt P00519, Q252H); binding; competition with immobilised ligand; 1 µM): 84%

C#Cc1n[nH]c2c(-c3cn([C@@H](C)c4ccccn4)c(=O)[nH]c3=O)cc(F)cc12
inhibition (ABL1; enzyme activity; inhibitor; 0.1 µM): -3.6%

Cn1cc(-c2cc(F)cc(N3CCn4c(cc5c4CCCC5)C3=O)c2CO)cc(Nc2ccc(N3CCN(C4COC4)CC3)cn2)c1=O
inhibition (ABL1; enzyme activity; inhibitor; 0.1 µM): -1%

O=C(Nc1cccnn1)N1CCN([C@@H]2CCOc3cc(C(F)(F)F)ccc32)CC1
inhibition (ABL1; enzyme activity; inhibitor; 20 µM): -3%

Nc1ncc(-c2nc(N3CCOCC3)nc(N3CCOCC3)n2)c(C(F)F)n1
remaining binding (Tyrosine-protein kinase ABL1, non-phosphorylated (ABL1, Homo sapiens, UniProt P00519, F317I); binding; competition with immobilised ligand; 10 µM): 84%

Cc1ncc(C)n2nc(/C=C/c3nc(N4CCCC4)cc(N4CCOCC4)n3)nc12
inhibition (ABL1; enzyme activity; inhibitor; 10 µM): 14%

N#CC1(c2ccccn2)CCN(Cc2cc(C(=O)O)c(=O)n3ccccc23)CC1
remaining binding (Tyrosine-protein kinase ABL1, phosphorylated (ABL1, Homo sapiens, UniProt P00519, F317L); cell-free assay; competition with immobilised ligand; 1 µM): 84%

O=c1[nH]c2ccccc2n1C1CCN(Cc2ccc(-c3[nH]c4cc5ncnc5cc4nc3-c3ccccc3)cc2)CC1
remaining signal (ABL1; cell-free assay; 0.5 µM): 98.2%
